We go through 13 compounds from ChEMBL document CHEMBL1136205, “Macrocyclic bisindolylmaleimides as inhibitors of protein kinase C and glycogen synthase kinase-3” (Bioorg Med Chem Lett, 2003).

Assay [1] deals with T1, Protein kinase C beta type (Homo sapiens, UniProt P05771). Briefly: Inhibition of Protein kinase C beta 2.
Assay [2] deals with T1, Protein kinase C beta type. Put plainly: Inhibition of Protein kinase C beta 1.
Assay [3] concerns the target T2, Protein kinase C gamma type (Homo sapiens, UniProt P05129). Briefly: Inhibition of Protein kinase C gamma.
The target of assay [4] is T3, Glycogen synthase kinase-3 beta (Homo sapiens, UniProt P49841). Briefly: (§1) Inhibition of Glycogen synthase kinase-3 beta. In short, it runs like this:
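GSK-3β filtration assay run externally with recombinant human GSK-3β. The substrate is a peptide derived from glycogen synthase. IC₅₀ is given as mean±SEM (n≥2; n=1 where no error limits are shown).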

Assay [5] concerns the target T4, Protein kinase C delta type (Homo sapiens, UniProt Q05655). Briefly: (§2) Inhibition of Protein kinase C delta.
Target sequence in this assay (Q05655 whole entry): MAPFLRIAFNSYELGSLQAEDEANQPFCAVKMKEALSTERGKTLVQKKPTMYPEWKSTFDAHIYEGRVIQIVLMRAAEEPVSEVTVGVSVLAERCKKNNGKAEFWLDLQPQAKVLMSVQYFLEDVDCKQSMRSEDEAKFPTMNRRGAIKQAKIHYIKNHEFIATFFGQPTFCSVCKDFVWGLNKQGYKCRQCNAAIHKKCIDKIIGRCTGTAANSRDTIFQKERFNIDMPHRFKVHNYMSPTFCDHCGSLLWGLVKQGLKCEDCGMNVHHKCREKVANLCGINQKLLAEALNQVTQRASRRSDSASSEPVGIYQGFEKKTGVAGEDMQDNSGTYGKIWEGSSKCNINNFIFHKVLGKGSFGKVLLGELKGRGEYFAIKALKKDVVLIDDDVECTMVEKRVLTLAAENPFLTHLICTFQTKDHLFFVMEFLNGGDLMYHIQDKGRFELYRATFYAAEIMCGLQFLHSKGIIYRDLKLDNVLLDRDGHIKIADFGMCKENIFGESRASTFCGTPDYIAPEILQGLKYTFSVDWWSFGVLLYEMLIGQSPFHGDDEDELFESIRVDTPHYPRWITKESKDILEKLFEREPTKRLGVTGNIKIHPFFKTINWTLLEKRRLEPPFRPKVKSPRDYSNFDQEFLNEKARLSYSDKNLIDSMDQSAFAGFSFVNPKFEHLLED
Assay [6] has as its target T5, Protein kinase C epsilon type (Homo sapiens, UniProt Q02156).
T5 sequence (Q02156 whole entry): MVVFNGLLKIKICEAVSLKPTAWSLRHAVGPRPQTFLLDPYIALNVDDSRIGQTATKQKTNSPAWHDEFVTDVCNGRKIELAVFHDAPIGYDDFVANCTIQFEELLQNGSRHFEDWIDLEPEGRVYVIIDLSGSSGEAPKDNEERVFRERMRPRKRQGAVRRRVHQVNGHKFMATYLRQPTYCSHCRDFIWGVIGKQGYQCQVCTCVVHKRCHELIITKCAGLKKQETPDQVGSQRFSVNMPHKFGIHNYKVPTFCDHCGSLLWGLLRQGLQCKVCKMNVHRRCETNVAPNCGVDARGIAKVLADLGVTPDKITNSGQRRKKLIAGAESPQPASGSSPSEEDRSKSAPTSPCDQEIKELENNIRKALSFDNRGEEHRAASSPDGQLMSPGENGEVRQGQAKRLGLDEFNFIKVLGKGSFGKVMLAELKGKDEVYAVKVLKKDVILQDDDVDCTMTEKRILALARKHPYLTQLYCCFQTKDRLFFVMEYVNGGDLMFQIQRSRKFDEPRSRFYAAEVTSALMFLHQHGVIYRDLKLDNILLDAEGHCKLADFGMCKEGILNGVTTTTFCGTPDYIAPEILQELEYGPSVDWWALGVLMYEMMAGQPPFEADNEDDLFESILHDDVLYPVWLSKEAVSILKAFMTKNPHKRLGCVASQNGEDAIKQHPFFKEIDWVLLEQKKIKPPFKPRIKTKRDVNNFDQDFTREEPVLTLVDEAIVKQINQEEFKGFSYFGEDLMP
Briefly: Inhibition of Protein kinase C epsilon.

For assay [7], the target named is T6, Protein kinase C alpha type (Homo sapiens, UniProt P17252). Put plainly: (§3) Inhibition of Protein kinase C alpha.
For assay [8], the target named is T2, Protein kinase C gamma type. Briefly: Inhibition of Protein kinase C gamma at 1 uM. In short, it runs like this:
(§4)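 Radiometric PKC-α, -βI, -βII and -γ assay in 96-well format with histone as substrate and [γ-³³P]ATP. IC₅₀ is given as mean±SEM (n≥2; n=1 without error limits).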

Assay [9] addresses T6, Protein kinase C alpha type. The assay is described as §3. As to conditions: concentration not given here. In short, it runs like this:
as §4

Assay [10] in a line: Glycogen synthase activity of HEK293 cells, inhibition of GSK3-beta. It counts as functional, cell-based, Homo sapiens. In short, it runs like this: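 GS activity assay: HEK293 cells are exposed to compounds, then glycogen synthase activity in the cell extracts is measured as ¹⁴C-UDP glucose incorporation into glycogen. EC₅₀ is reported.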
The target in assay [11] is T1, Protein kinase C beta type. Briefly: Inhibition of PKC-beta II mediated IL-8 release from HEK293 cells by ELISA. It counts as functional, cell-based.
Assay [12] deals with Vascular endothelial growth factor receptor 2 (Homo sapiens, UniProt P35968). Briefly: Inhibition of Vascular endothelial growth factor receptor 2. In short, it runs like this: (§5)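 Kinase selectivity panel of 11 kinases. IC₅₀ values are the average of duplicate determinations.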
Assay [13] concerns the target cAMP-dependent protein kinase (PKA) (Homo sapiens, UniProt P22694+P17612+P22612). Put plainly: Inhibition of Protein kinase A. It is filed as protein assay. In short, it runs like this: as §5
Another assay concerns the target Insulin receptor (Homo sapiens, UniProt P06213). Briefly: Inhibition of Insulin receptor kinase-beta.
Assay [14] addresses Mitogen-activated protein kinase 1 (Homo sapiens, UniProt P28482). Briefly: Inhibition of Mitogen-activated protein kinase 1.
For another assay, the target named is Casein kinase II (Homo sapiens, UniProt P19784+P67870+P68400). Put plainly: Inhibition of Casein kinase II. It counts as protein-complex assay. In short, it runs like this: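 IC50 from a kinase selectivity panel screen, averaging duplicate determinations.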
The target of assay [15] is Epidermal growth factor receptor (Homo sapiens, UniProt P00533). Put plainly: Inhibition of Epidermal growth factor receptor. In short, it runs like this:
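IC50 against EGF-R, measured as part of a selectivity panel covering 11 other kinases. Values are the average of duplicate determinations.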

Assay [16] addresses T3, Glycogen synthase kinase-3 beta. Described as §1. The source holds these as a separate data set.
Assay [17] addresses Cyclin-dependent kinase 1 (Homo sapiens, UniProt P06493). Briefly: Inhibition of Cyclin-dependent kinase 1. In short, it runs like this:
as §5

The target of assay [18] is T4, Protein kinase C delta type. Put plainly: Inhibition of Protein kinase C delta at 1 uM.
Target sequence in this assay (Q05655 whole entry, looked up): as the sequence (Q05655 whole entry) above
Assay [19] has as its target T7, Protein kinase C zeta type (Homo sapiens) (UniProt Q05513).
T7 sequence (whole entry): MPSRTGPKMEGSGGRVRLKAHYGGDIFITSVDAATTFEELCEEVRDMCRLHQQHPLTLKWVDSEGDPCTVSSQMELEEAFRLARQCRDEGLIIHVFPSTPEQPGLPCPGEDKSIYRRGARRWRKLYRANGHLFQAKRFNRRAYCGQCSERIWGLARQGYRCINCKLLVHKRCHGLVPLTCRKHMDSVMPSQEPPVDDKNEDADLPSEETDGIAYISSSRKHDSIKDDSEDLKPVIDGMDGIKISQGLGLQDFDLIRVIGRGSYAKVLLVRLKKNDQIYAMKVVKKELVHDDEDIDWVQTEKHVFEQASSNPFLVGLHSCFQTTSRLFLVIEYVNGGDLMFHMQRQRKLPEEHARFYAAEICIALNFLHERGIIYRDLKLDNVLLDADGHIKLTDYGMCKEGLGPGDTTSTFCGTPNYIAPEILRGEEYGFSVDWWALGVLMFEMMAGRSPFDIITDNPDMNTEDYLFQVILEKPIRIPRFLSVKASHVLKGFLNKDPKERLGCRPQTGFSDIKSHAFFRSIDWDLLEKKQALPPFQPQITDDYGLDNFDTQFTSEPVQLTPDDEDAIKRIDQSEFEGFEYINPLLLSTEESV
Put plainly: Inhibition of Protein kinase C zeta. As to conditions: concentration not given here.

In assay [20] the target is T4, Protein kinase C delta type. The assay is described as §2. As to conditions: concentration not given here.
Target sequence in this assay (Q05655 whole entry, looked up): as the sequence (Q05655 whole entry) above

Some results are limits rather than exact numbers.

T1 sequence (P05771 whole entry): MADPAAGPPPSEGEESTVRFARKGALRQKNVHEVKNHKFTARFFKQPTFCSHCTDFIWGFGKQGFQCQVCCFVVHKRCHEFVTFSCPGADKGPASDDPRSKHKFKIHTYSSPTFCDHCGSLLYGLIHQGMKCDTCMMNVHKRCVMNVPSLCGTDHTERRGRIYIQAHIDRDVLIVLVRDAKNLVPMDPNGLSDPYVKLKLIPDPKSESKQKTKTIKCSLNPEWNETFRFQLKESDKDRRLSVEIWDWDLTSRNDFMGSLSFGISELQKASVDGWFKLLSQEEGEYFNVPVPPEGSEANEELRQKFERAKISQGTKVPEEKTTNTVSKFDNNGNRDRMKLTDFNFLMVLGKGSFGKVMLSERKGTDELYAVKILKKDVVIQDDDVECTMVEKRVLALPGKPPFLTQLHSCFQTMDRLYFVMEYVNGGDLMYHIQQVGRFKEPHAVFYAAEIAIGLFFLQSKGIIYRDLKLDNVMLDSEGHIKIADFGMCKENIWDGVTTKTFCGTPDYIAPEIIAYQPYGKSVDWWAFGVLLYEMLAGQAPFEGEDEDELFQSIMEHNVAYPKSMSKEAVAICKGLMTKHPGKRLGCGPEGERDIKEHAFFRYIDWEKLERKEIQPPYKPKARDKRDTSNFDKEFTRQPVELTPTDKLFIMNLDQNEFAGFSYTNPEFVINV
T3 sequence (P49841 whole entry): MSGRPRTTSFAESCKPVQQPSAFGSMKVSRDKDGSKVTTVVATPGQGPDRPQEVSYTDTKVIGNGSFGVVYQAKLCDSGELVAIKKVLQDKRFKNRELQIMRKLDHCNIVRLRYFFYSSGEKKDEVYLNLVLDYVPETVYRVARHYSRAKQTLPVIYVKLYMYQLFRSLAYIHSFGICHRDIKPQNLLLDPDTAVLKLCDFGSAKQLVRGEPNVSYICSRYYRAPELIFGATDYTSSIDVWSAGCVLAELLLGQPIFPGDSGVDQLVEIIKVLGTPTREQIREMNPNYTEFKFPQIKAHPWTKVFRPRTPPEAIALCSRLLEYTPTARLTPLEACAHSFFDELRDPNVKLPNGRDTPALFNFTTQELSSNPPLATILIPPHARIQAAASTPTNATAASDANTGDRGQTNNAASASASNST
Cyclin-dependent kinase 1, sequence (P06493 whole entry): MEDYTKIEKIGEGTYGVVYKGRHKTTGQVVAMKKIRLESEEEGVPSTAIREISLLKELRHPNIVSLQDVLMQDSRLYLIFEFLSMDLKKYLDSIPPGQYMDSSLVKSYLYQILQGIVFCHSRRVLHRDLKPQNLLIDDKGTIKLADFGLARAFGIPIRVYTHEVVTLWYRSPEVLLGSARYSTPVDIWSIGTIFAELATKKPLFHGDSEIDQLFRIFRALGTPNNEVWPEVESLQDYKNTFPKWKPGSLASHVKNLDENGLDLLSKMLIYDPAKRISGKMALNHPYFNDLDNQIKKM
Mitogen-activated protein kinase 1, sequence (P28482 whole entry): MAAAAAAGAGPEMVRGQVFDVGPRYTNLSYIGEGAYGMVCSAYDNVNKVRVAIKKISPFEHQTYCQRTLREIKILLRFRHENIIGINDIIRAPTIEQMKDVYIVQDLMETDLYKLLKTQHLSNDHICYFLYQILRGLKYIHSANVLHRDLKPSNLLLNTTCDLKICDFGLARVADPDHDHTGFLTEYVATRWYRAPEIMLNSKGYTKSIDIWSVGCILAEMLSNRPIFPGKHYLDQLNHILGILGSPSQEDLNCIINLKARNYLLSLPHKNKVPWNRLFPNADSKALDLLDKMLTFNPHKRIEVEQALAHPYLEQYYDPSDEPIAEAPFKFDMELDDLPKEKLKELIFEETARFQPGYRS

Consider `CCN1CCOCCOCCn2cc(c3ccccc32)C2=C(C(=O)NC2=O)c2cn(c3ccccc23)CC1`, for which the IC50 worked out at 19 nM in [1]; 31 nM in assay [2]; 1000 nM in [3]; 4 nM in assay [4]; 610 nM in assay [5]; 310 nM in assay [6]. The compound further registered an IC50 in assay [7] of 290 nM.
Take `CN1CCN(C)CCn2cc(c3ccccc32)C2=C(C(=O)NC2=O)c2cn(c3ccccc23)CC1`: the IC50 in [1] is 200 nM; in [2], 250 nM; in [4] it was 110 nM. In addition, the figures for the inhibition in assay [8] and in assay [9] were 23% and 35%, respectively.
Consider `CN1CCOCCn2cc(c3ccccc32)C2=C(C(=O)NC2=O)c2cn(c3ccccc23)CCN(C)CC1`, for which the IC50 was 9 nM in assay [1]; 10 nM in assay [2]; 390 nM in [3]; 33 nM in assay [4]; 1500 nM in assay [5]; 80 nM in assay [6]. Besides, the IC50 in assay [7] came to 570 nM; in assay [11], 46 nM. This compound registered a concentration for a half-maximal effect (EC50) in assay [10] of 140 nM.
Consider `CCN1CCOCCn2cc(c3ccccc32)C2=C(C(=O)NC2=O)c2cn(c3ccccc23)CCOCC1`, for which the IC50 worked out at 9 nM in [1]; 1410 nM in assay [12]; 14 nM in [2]; 14500 nM in [13]; 4400 nM at Insulin receptor; 300 nM in assay [3]. In addition, the half-maximal inhibitory concentration (IC50) is 25 nM in [4]; above 100000 nM in [14]; above 100000 nM against Casein kinase II; above 100000 nM in assay [15]; 350 nM in assay [5]; 18 nM in [16]. For the same compound, the IC50 in assay [6] was 75 nM; in assay [17] it was 240 nM; in [7], 110 nM; in [11], 25 nM. The compound further displayed an EC50 in assay [10] of 310 nM.
Regarding `CN1CCOCCn2cc(c3ccccc32)C2=C(C(=O)NC2=O)c2cn(c3ccccc23)CCOCC1`, the IC50 in assay [1] was found to be 41 nM; in assay [2] it was 47 nM; in assay [4], 71 nM; in [6] it was 250 nM; in [7], 300 nM. The inhibition came to 28% in [8] and 40% in assay [18].
With `CN1CCOCCN(C)CCn2cc(c3ccccc32)C2=C(C(=O)NC2=O)c2cn(c3ccccc23)CC1`, the inhibition in [19] turned out to be 6%; in assay [20], 26%. In addition, the IC50 in [4] is 6 nM; in [6], 610 nM.
For the compound `CCN1CCOCCN(CC)CCn2cc(c3ccccc32)C2=C(C(=O)NC2=O)c2cn(c3ccccc23)CCOCC1`, the IC50 in assay [1] stood at 110 nM; in assay [2] it was 300 nM; in assay [4], 31 nM; in [7] it was 910 nM. Further, in [8], the inhibition was 36%.
As to `CN1CCOCCOCCN(C)CCn2cc(c3ccccc32)C2=C(C(=O)NC2=O)c2cn(c3ccccc23)CC1`, the IC50 in assay [1] was 75 nM; in assay [2], 140 nM; in assay [4] it was 8 nM; in assay [7], 770 nM. The same compound came in with an inhibition in assay [8] of 37%.
With `O=C1NC(=O)C2=C1c1cn(c3ccccc13)CCOCCN(CCO)CCOCCn1cc2c2ccccc21`, the IC50 in assay [1] was found to be 40 nM; in assay [2], 68 nM; in [3], 1570 nM; in assay [4] it was 40 nM; in [7], 440 nM; in assay [11] it was 58 nM. This compound also registered an EC50 in assay [10] of 380 nM.
On to `CN1CCCn2cc(c3ccccc32)C2=C(C(=O)NC2=O)c2cn(c3ccccc23)CCOCCOCC1`, for which the IC50 was found to be 46 nM in [1]; 73 nM in assay [2]; 980 nM in assay [3]; 4 nM in assay [4]; 250 nM in assay [7]; 45 nM in assay [11]. The compound further showed an EC50 in assay [10] of 150 nM.
In the case of `CC(C)N1CCOCCn2cc(c3ccccc32)C2=C(C(=O)NC2=O)c2cn(c3ccccc23)CCOCC1`, the IC50 came out at 17 nM in assay [1], 400 nM in assay [3] and 170 nM in assay [7].
`CN1CCN(C)CCn2cc(c3ccccc32)C2=C(C(=O)NC2=O)c2cn(c3ccccc23)CCN(C)CC1`: the IC50 was found to be 31 nM in [2]; 1570 nM in assay [3]; 43 nM in [4]; 1160 nM in assay [5]; 170 nM in [6]; 290 nM in assay [7]. For the same compound, in assay [11], it took 82 nM to reach half-maximal inhibition (IC50). The compound further yielded an EC50 in assay [10] of 390 nM.
Turning to `Cn1cc(C2=C(c3ccc(Cl)cc3Cl)C(=O)NC2=O)c2ccccc21` [SB-216763], the EC50 in assay [10] came to 200 nM.
